Reference: article PMC9187044 (Environmental Toxicology and Chemistry, 2021)
Entries after “also recorded” stand apart in the source; their conditions may differ. Read-outs that look alike come from different tables or passages of the source.

What was measured:
[1] = ref Chen et al., 2016, cited from earlier work; for CLint,in vivo: RT-S9
[2] = Rainbow trout liver S9 substrate depletion assay; type: in vitro ADME, rainbow trout (Oncorhynchus mykiss); details: for Depletion / biotransformation in RT-S9 assay (in words): active RT-S9, tested individually, up to 2 h
[3] = Baseline equilibrium BCF predicted from DMLW and phospholipid content; set-up: species or system fish; details: fML of 1%
[4] = RT-S9 substrate depletion assay, cationic surfactants tested as mixtures of six; type: in vitro ADME, rainbow trout (Oncorhynchus mykiss); details: for CLint,in vivo lower in mixture than tested individually: Mixture 2; for Clearance rate in mixture compared with single-compound assay (in words): Mixture 1
[5] = N-demethylation metabolite formation in RT-S9 assay; type: in vitro ADME, rainbow trout (Oncorhynchus mykiss); details: for Time of peak concentration of 2° alkylamine metabolite: 2-h RT-S9 assay; for 1° alkylamine product present at last time point as % of removed parent: 120 min
Summary of the method: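 Trout liver S9 (2 mg/ml protein) with 2 mM NADPH, 2 mM UDPGA, 0.1 mM PAPS, 5 mM GSH and alamethicin, pH 7.8, 11 °C; substrate starts at about 1.0 µM. Sampled at 0, 20, 40, 60, 90 and 120 min and quenched in ice-cold acetonitrile. N-demethylated products scanned by LC–MS/MS and quantified against external standards. Metabolite mass divided by parent mass removed at the same time point.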

[6] = human liver microsomes; ref Seguin et al., 2019; cited from earlier work
[7] = 14C-labeled, 1.1 × 10^6 cells/ml, by 2.5 h; ref Bernhard et al., 2006; cited from earlier work
[8] = Cofactor-limited depletion of T12 in RT-S9 assay; type: in vitro ADME, rainbow trout (Oncorhynchus mykiss)
Summary of the method: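 Pooled liver S9 from five trout, 2 mg/ml protein, in 100 mM PPBS pH 7.8 with 10 μg/ml alamethicin, at 11 °C; substrate starts at about 1.0 µM. Duplicate six-sample time series over 60 min, either with no added cofactors, NADPH (2 mM) alone, NADPH plus UDPGA (2 mM), GSH (5 mM) or PAPS (0.1 mM), or all cofactors. Parent and N-demethyl product measured by LC–MS/MS.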

[9] = In vitro half-life with human liver microsomes; type: in vitro ADME

## CCCCCCCCNC [S8]
[1]
  Depletion / biotransformation in RT-S9 (in words): negligible depletion

## CCCCCCCCCCCCCC[N+](C)(C)Cc1ccccc1.[Cl-] [BAC14, Benzyldimethyltetradecylammonium chloride]
[2]
  Depletion / biotransformation in RT-S9 assay (in words): No significant depletion

## CCCCCCCCCC[N+](C)(C)C.[Br-] [Q10, N,N,N-Trimethyldecylammonium bromide]
[2]
  Depletion / biotransformation in RT-S9 assay (in words): no significant biotransformation

## CCCCCCCCCCCCCC[N+](C)(C)C.[Cl-] [Q14, N,N,N-Trimethyltetradecylammonium chloride]
[2]
  Depletion / biotransformation in RT-S9 assay (in words): no significant biotransformation
[3]
  Factor by which BCFbaseline estimate exceeds empirical BCF or BAF: 33

## CCCCCCCCCN(C)C [T9, N,N-Dimethylnonylamine]
[4]
  CLint,in vivo lower in mixture than tested individually: 43%
[2]
  Depletion / biotransformation in RT-S9 assay (in words): reduced below the limit of quantitation

## CCCCCCCCCCCC[N+](C)(C)C.[Cl-] [Q12]
[1]
  Depletion / biotransformation in RT-S9 (in words): identical result

## CCCCCCCCCCN(C)C [T10, N,N-Dimethyldecylamine]
[4]
  Clearance rate in mixture compared with single-compound assay (in words): not significantly different
[2]
  Depletion / biotransformation in RT-S9 assay (in words): reduced below the limit of quantitation
[5]
  Time of peak concentration of 2° alkylamine metabolite: 20 min

## CCCCCCCCCCCCCCCCNC [S16, N-Methylhexadecylamine]
[4]
  CLint,in vivo lower in mixture than tested individually: 70%
[3]
  Factor by which BCFbaseline estimate exceeds empirical BCF or BAF: 49
[5]
  1° alkylamine product present at last time point as % of removed parent: 55%

## CCCCCCCCCCCCCCCC[N+](C)(C)Cc1ccccc1 [BAC16]
[6]
  In vitro half-life: 15 min

## CCCCCCCCCCCCCCCCCCN(C)C [T18, N,N‐dimethyloctadecylamine]
[3]
  Factor by which BCFbaseline estimate exceeds empirical BCF or BAF: 128

## CCCCCCCCCCCCCN [P13, Tridecylamine]
[3]
  Factor by which BCFbaseline estimate exceeds empirical BCF or BAF: 10
  Predicted BCFbaseline: 14,000 L kg^–1

## CCCCCCCCN(C)C [T8, N,N-Dimethyloctylamine]
[1]
  CLint,in vivo: 184 ml h^–1 g liver^–1

## CCCCCCCCCCCCCCCCN [P16, Hexadecylamine]
[2]
  Depletion / biotransformation in RT-S9 assay (in words): No significant depletion; also recorded: no detectable biotransformation
[3]
  Factor by which BCFbaseline estimate exceeds empirical BCF or BAF: 70
[7]
  Concentration remaining, % of starting value: 56.0 ± 1.3%

## CCCCCCCCCCCCN(C)C [T12, N,N-Dimethyldodecylamine]
[8]; RT-S9 with only NADPH added
  CLint,in vivo: 224 ml h^–1 g liver^–1
[8]; UDPGA or GSH in combination with NADPH, vs NADPH only
  Clearance (in words): did not result in increased clearance
[8]; active RT-S9, no added cofactors
  Depletion (in words): no significant depletion
[2]
  Depletion / biotransformation in RT-S9 assay (in words): reduced below the limit of quantitation
[1]
  CLint,in vivo: 472 ml h^–1 g liver^–1

## CCCCCCCCCCCCCCN(C)C [T14, N,N-Dimethyltetradecylamine]
[3]
  Factor by which BCFbaseline estimate exceeds empirical BCF or BAF: 3.1

## CCCCCCCCCCCC[N+](C)(C)Cc1ccccc1 [BAC12, Benzyldimethyldodecylammonium chloride]
[2]; RT-S9, present study, tested individually
  CLint,in vitro: 0.14 ml h^–1 mg protein^–1
[2]
  Depletion / biotransformation in RT-S9 assay (in words): significant depletion
[6]
  In vitro half-life: 3 min
[9]; HLM vs present study RT-S9
  HLM CLint,in vitro faster than RT-S9 CLint,in vitro: approximately 100 times
[9]; from half-life of ref Seguin et al., 2019
  CLint,in vitro corresponding to HLM half-life: 13.86 ml h^–1 mg protein^–1

## CCCCCCCCCN [P9, Nonylamine]
[4]
  Clearance rate in mixture compared with single-compound assay (in words): not significantly different

## CCCCCCCCCCCCNC [S12, N-Methyldodecylamine]
[4]
  CLint,in vivo lower in mixture than tested individually: 50%
[1]
  CLint,in vivo: 162 ml h^–1 g liver^–1
[5]
  1° alkylamine product present at last time point as % of removed parent: 25%

## CCCCCCCCCCCCN [P12, Dodecylamine]
[2]
  Depletion / biotransformation in RT-S9 assay (in words): No significant depletion
[1]
  CLint,in vivo: 37 ml h^–1 g liver^–1

## CCCCCCCCCCCC(=O)OCCN [P12‐Ac, 2-aminoethyl laurate]
[2]; RT-S9 assay
  Clearance rate relative to alkylamine analog P12: 10 times higher

## CCCCCCCCCC[N+](C)(C)Cc1ccccc1.[Cl-] [BAC10]
[6]
  In vitro half-life: 1 min

## CCCCCCCCCCCCCCCCN(C)C [T16, N,N-Dimethylhexadecylamine]
[3]
  Factor by which BCFbaseline estimate exceeds empirical BCF or BAF: 42
[5]
  Time of peak concentration of 2° alkylamine metabolite: 120 min

## CCCCCCCCCCCCCCCC[N+](C)(C)C.[Cl-] [Q16, N,N,N-Trimethylhexadecylammonium chloride]
[2]
  Depletion / biotransformation in RT-S9 assay (in words): no significant biotransformation

## CCCCCCCCCCCCCCN [P14, Tetradecylamine]
[2]
  Depletion / biotransformation in RT-S9 assay (in words): No significant depletion

## CCCCCCCCCC[N+](C)(C)CCCCCCCCCC [DDAC, didecyldimethylammonium chloride]
[3]
  Factor by which BCFbaseline estimate exceeds empirical BCF or BAF: 420

## CCCCCCCCN [P8]
[1]
  Depletion / biotransformation in RT-S9 (in words): no significant depletion

## CCCCCCCC[N+](C)(C)C.[Cl-] [Q8]
[1]
  Depletion / biotransformation in RT-S9 (in words): identical result

## CCCCCCCCCCCCCN(C)C [T13, N,N-Dimethyltridecylamine]
[4]
  Clearance rate in mixture compared with single-compound assay (in words): not significantly different

## CCCCCCCCCCNC [S10, N-Methyldecylamine]
[5]
  1° alkylamine product present at last time point as % of removed parent: 10%
